Source: PubChem BioAssay AID588767 (The Scripps Research Institute Molecular Screening Center, 2011)
Active and inactive are the calls of the source.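 Rule for the calls: active = inhibition of at least 50% at 0.1 µM compound; inactive = inhibition below 50%.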

Target: Platelet-activating factor acetylhydrolase 2, cytoplasmic (Mus musculus) (UniProt Q8VDG7)
Experiment: PAFAH2 inhibition in T-cell proteome, late-stage follow-up, selectivity assay for pPAFAH inhibitor project, cell lysate, gel-based competitive ABPP, fluorescence (AID 588767)
Details: BW5147 T-cell soluble proteome, FP-Rh, stronger effect = higher value
Outline: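 Test system: mouse T-cell soluble proteome with native PAFAH2; Input: proteome 1 mg/mL; Schedule: compound pre-incubation 30 min and probe labelling 30 min, both 37 °C; Technique: in-gel fluorescence after SDS-PAGE; Evaluation: percent inhibition from PAFAH2 band integrated optical density versus DMSO control.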

Sequence of Platelet-activating factor acetylhydrolase 2, cytoplasmic (Mus musculus) (Q8VDG7 whole entry, looked up): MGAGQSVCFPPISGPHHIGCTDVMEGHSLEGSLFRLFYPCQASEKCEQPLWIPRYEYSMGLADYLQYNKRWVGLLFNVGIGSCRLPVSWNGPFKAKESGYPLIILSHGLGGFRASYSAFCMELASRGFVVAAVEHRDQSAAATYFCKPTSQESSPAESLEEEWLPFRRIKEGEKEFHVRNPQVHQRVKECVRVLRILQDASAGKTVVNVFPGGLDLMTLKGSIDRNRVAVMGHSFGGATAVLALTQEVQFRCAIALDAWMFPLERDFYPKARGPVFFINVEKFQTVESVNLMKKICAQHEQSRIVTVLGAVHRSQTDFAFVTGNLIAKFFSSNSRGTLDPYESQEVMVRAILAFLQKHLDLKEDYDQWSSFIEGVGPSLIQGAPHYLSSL

Row | SMILES | inhibition (at 0.1 µM) | inhibition (inhibition, at 1 µM) [%] | inhibition (inhibition, at 10 µM) [%]
1 | COc1ccc2cc(-c3cnn(C(=O)N4CCCC4)n3)ccc2c1 | 100% |  | 
2 | Cc1cc(N2CCN(C(=O)Oc3ccc(-c4ccccc4)cn3)CC2)c2ccccc2n1 | 0% (inactive) | 0 | 0
